Screening results from PubChem BioAssay.
FXN GAA850 act – increases GAA850 frataxin promoter reporter activity; hit rate 0.56% among 360,000; HEK293 lucGAA850 FXN promoter luciferase reporter, 24 h; percent of 10 µM SAHA response; AID 540364; activation, % at 6 µM;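 active means activation above the average of all compounds screened plus 3 SD, cutoff fixed separately per campaign, cut at about 7.5% in these data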;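 further: 0% = DMSO wells and 100% = 10 µM SAHA wells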
Fh CTSL1 inh – blocks F. hepatica cathepsin L1 in PFM18AAP counter-screen; recombinant F. hepatica cathepsin L1, Z-Leu-Arg-MCA fluorescence; inhibition, % at 5.96 µM; hit rate 0.49% among 300,000;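 active means inhibition above the mean of all tested compounds plus 3 SD, set per screening campaign, cut at about 17% in these data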;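 further: 0% = plate median of test compound wells and 100% = 1 µM Z-Phe-Ala-diazomethylketone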
AHR act – human AHR activation | P35869 | AID 2796 | AHR-responsive luciferase reporter cells, luminescence | hit rate 2.5% among 320,000 | activation, % at 5 µM; in the data active means activation above about 47%;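 further: 0% = vehicle wells and 100% = reference agonist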
Target sequence (P35869 whole entry, looked up): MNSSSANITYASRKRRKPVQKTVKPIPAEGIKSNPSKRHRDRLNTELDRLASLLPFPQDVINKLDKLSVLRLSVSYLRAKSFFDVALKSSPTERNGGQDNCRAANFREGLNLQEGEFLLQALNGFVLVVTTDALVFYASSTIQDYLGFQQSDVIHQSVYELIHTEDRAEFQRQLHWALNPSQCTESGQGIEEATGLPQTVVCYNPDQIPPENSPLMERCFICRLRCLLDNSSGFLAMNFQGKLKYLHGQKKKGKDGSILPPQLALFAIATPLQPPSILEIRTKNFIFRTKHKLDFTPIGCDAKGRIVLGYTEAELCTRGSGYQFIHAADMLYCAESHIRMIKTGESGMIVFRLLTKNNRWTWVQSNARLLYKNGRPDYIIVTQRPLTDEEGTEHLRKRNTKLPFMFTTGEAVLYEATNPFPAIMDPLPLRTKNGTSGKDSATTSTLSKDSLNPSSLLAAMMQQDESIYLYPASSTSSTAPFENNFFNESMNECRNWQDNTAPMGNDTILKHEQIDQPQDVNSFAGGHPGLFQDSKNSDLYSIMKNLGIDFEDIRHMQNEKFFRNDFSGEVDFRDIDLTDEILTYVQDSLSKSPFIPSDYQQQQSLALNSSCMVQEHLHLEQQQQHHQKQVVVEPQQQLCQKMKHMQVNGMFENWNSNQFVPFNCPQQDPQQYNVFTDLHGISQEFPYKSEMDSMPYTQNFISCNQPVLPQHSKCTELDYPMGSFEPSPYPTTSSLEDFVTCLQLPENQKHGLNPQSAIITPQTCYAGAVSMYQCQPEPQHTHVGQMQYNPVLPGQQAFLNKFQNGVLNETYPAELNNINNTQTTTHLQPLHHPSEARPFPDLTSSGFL
HDAC3 inh – inhibitors of human histone deacetylase 3; recombinant HDAC3, fluorogenic peptide/trypsin coupled, fluorescence; inhibition, % at 8.3 µM; hit rate 0.15% among 320,000; in the data active means inhibition above about 26%, passing the limit was not always enough
SENP1 inh – blocks the human SENP1 SUMO protease catalytic domain; Q9P0U3; recombinant SENP1 catalytic domain, CyPet-SUMO1-YPet FRET cleavage; inhibition, % at 10 µM; hit rate 0.21% among 360,000; AID 624204;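 active means inhibition at least 30% at 10 µM, raw YFP signal under a set limit, fluorescence ratio 0.5 to 1.5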;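 further: 0% = enzyme with DMSO and 100% = no enzyme wells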
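material = recombinant human SENP1 catalytic domain, His6-tagged | quantity = 20 pM enzyme | reagent = 25 nM SUMO1 FRET substrate | compound dosing = 10 µM single point, 0.5% DMSO | timing = 50 min enzyme reaction, room temperature, light-protected | detection = FRET, CFP and YFP emission | control set = no-enzyme low, enzyme-DMSO high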
M18AAP inhibitor – blocks P. falciparum M18 aspartyl aminopeptidase; hit rate 1.2% among 290,000; recombinant PfM18AAP, H-Glu-NHMec fluorogenic cleavage; inhibition, % at 7.35 µM;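 active means inhibition above the campaign mean inhibition over all tested compounds plus 3 SD, cut at about 28% in these data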;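 further: 0% = plate median of test compound wells and 100% = 2 mM ZnCl2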
* marks the source's active call; other numbers are inactive results; . = not tested or not shown. Compounds with a hit are over-represented: about 4.2% of the library has one in this group of screens.

SMILES | FXN GAA850 act | Fh CTSL1 inh | AHR act | HDAC3 inh | SENP1 inh | M18AAP inhibitor
COc1ccc(CNC(=O)c2cnn3c(C(F)F)cc(C)nc23)cc1OC | 1.6 | -0.9 | 51.8* | 3.5 | 1.2 | 1.7
Cc1c(C(=O)/C=C/c2ccccc2F)c2cc(O)ccc2n1C | 2.0 | . | . | . | -4.5 | .
Cc1ccc(NC(=O)Nc2cccc(C)n2)c(C)c1 | 4.7 | 0.9 | 56.3* | 2.3 | 1.9 | -7.5
CC(=O)c1cccc(Nc2ncnc3ccc(Br)cc23)c1 | -4.1 | -8.4 | 73.6* | . | 0.6 | -2.0
CCOC(=O)c1cc[nH]c1C | -1.9 | -7.4 | -0.3 | -3.5 | 0.2 | -10.8
COC(=O)c1cccc(N2C(=O)C(Cl)=C(N3CCOCC3)C2=O)c1 | 0.1 | 31.8* | 9.7 | 1.0 | 1.6 | 7.7
COc1cc2c(cc1OC)CN(CC(=O)Nc1ccccc1SC)CC2 | 3.4 | 4.5 | -0.8 | 19.5 | -7.9 | 1.2
O=C(/C(=C/c1ccccc1)n1cncn1)c1ccc(Cl)cc1Cl | 2.8 | -3.3 | 0.3 | 5.8 | -1.1 | 54.1*
Cc1cc(C)c(S(=O)(=O)/N=C2\C=C(Nc3ccc(C(=O)O)cc3)C(=O)c3ccccc32)c(C)c1 | -3.7 | 25.1* | 23.5 | 3.9 | -0.9 | -3.6
COc1cccc2c1C(=N)c1c(O)c3c(c(O)c1C2=O)CC(O)(C(C)=O)CC3OC1CC(N)C(O)C(C)O1 (centres undefined) | -8.8 | . | . | . | 11.7 | .
COc1ccc2nc(N/C(N)=N/C(=S)Nc3ccccc3)nc(C)c2c1 | 3.0 | -0.3 | -4.5 | -2.8 | -3.3 | -3.9
CCC(C)(C)n1nnnc1C(c1ccc2ncccc2c1)N1CCN(c2ccc(O)cc2)CC1 (centres undefined) | -0.6 | -3.7 | -0.7 | -2.2 | -0.5 | 30.6*
NC(=O)c1cccc(-c2ccnc3c2CC(C(=O)NCCc2ccccc2)O3)c1 (centres undefined) | -2.1 | . | . | . | 2.0 | .
Cc1ccn2c(=O)c(C(=O)NCCCN3CCCCC3C)c(O)nc2c1 (centres undefined) | 0.6 | -0.1 | -1.2 | -11.9 | 0.0 | 2.7
CC(C)OCc1c(C(=O)Nc2nccs2)oc2ccccc12 | 0.8 | -0.5 | 56.9* | -1.4 | -0.6 | -7.1
COc1ccc(S(=O)(=O)n2nc(OC(=O)c3c(-c4ccccc4Cl)noc3C)cc2N)cc1 | -1.6 | 17.6* | 0.3 | -0.8 | 1.6 | 5.4
Cn1c(SCC(=O)NCC2CCCO2)ncc(C(=O)Nc2ccc(Cl)cc2)c1=O (centres undefined) | -0.1 | -0.2 | 55.9* | 0.4 | -6.4 | .
Cc1ccc2cc3c(nc2c1)N(c1ccccc1)CC3 | 4.0 | 3.5 | 66.5* | 2.0 | -1.5 | 3.8
Cn1c(SCC(=O)Nc2cccc(F)c2)nnc1-c1cccnc1 | -0.3 | 1.0 | 34.3 | -4.1 | 0.5 | -9.2
Cc1ccc(NC(=O)C(NC2CCCc3ccccc32)c2ccccc2)cc1Cl (centres undefined) | 3.4 | 4.1 | 1.6 | -1.4 | -2.9 | -1.3
CCOC(=O)c1ccc(N=Cc2nc(-c3ccccc3)oc2OC(C)=O)cc1 | -0.1 | 30.9* | 5.3 | 17.8 | -14.2 | -3.5
Cn1c(NCc2ccccc2Cl)nc2ccccc21 | 4.4 | -0.9 | 76.8* | 7.9 | 1.0 | .
O=C(COc1ccccc1)NNc1nc2ccccc2s1 | -4.0 | 3.7 | 50.0* | 0.3 | -18.2 | 15.0
CN(C)c1ccc(NC(=O)c2cccc(C(=O)Nc3ccc(N(C)C)cc3)n2)cc1 | 3.1 | 1.9 | 68.0* | 6.0 | 9.6 | 6.5
Cc1nn(-c2ccc(Cl)cc2)c2sc(C(=O)c3c(N)n(C)c(=O)n(C)c3=O)cc12 | -1.0 | 3.5 | 47.1* | -7.7 | -23.5 | -0.7
SMILES | FXN GAA850 act | Fh CTSL1 inh | AHR act | HDAC3 inh | SENP1 inh | M18AAP inhibitor
COc1ccc2c(c1)CCC1C2=NN(/C(C)=C\C(C)=O)C1c1ccc(F)cc1 (centres undefined) | 4.3 | -1.1 | 60.1* | -1.0 | -53.9 | -2.5
CCCCCOc1ccc(Br)cc1/C(C)=N/NC1=NCCN1 | -1.3 | -1.4 | 62.4* | 1.8 | 0.7 | 0.5
Cc1ccc(NC(=S)/N=C(\N)Nc2nc(C)c3ccccc3n2)cc1C | 3.6 | 1.7 | 47.9* | 1.6 | -2.7 | -6.9
COc1cccc(C(=O)N/N=C(\C)c2ccc(NC(=O)Cc3ccccc3)cc2)c1OC | 1.8 | . | . | -14.2 | -0.5 | 3.4
O=C(NCc1ccc(F)cc1)c1cc2ccccc2o1 | 1.0 | -0.3 | 1.6 | 0.4 | -0.5 | -6.9
Cc1ccc(OC(C)C(=O)Nc2ncc(Cl)cc2Cl)c([N+](=O)[O-])n1 (centres undefined) | 2.7 | . | -0.6 | 0.1 | -9.6 | .
CC(C)NC(=O)N1Cc2cc(C(=O)NC3CCCC3)nc(-c3cccc(-c4cccnc4)c3)c2[C@H]1CCO | . | . | . | . | 1.4 | .
